Key:
[1] = tested on: Tumour; experiment: Drug level in human LNCaP cells xenografted NSG mouse tumor at 20 nmol, ip measured after 24 hrs by liquid scintillation counting method relative to other tissues; assay type: ADME, organism-based, Neoplasm; settings: in vivo
In short: (§1)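 Male NSG mice bearing subcutaneous flank LNCaP xenografts. The graft was 2.5M cells in 200 μL of 1:1 culture medium/matrigel, using cells at or below passage 25 with >90% viability by trypan blue. C-14 labeled compound was given i.p. at 20 nmol per animal 4-8 weeks after engraftment. Mice were euthanized by CO2. Tumor, kidney, liver and lung were excised.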

[2] = tested on: Liver; experiment: Drug level in human LNCaP cells xenografted NSG mouse liver at 20 nmol, ip measured after 24 hrs by liquid scintillation counting method relative to lung; assay type: ADME, organism-based; settings: in vivo; in short: as §1
[3] = tested on: Kidney; experiment: Drug level in human LNCaP cells xenografted NSG mouse kidney at 20 nmol, ip dosed on days 1, 4 and 7 measured 24 hrs after last dose by liquid scintillation counting method relative to single injection dose; assay type: ADME, organism-based; settings: in vivo; in short: as §1
[4] = tested on: Liver; experiment: Drug level in human LNCaP cells xenografted NSG mouse liver at 20 nmol, ip dosed on days 1, 4 and 7 measured 24 hrs after last dose by liquid scintillation counting method relative to single injection dose; assay type: ADME, organism-based; settings: in vivo; in short: as §1
[5] = tested on: Liver; experiment: Drug level in human LNCaP cells xenografted NSG mouse liver at 20 nmol, ip measured after 24 hrs by liquid scintillation counting method relative to kidney; assay type: ADME, organism-based; settings: in vivo; in short: as §1
[6] = tested on: Liver; experiment: Drug level in human LNCaP cells xenografted NSG mouse liver at 20 nmol, ip measured after 24 hrs by liquid scintillation counting method; assay type: ADME, organism-based; settings: in vivo; in short: as §1
[7] = tested on: Tumour; experiment: Drug level in human LNCaP cells xenografted NSG mouse tumor at 20 nmol, ip measured after 24 hrs by liquid scintillation counting method; assay type: ADME, organism-based, Neoplasm; settings: in vivo; in short: as §1
[8] = tested on: Tumour; experiment: Drug level in human LNCaP cells xenografted NSG mouse tumor at 20 nmol, ip dosed on days 1, 4 and 7 measured 24 hrs after last dose by liquid scintillation counting method relative to single injection dose; assay type: ADME, organism-based, Neoplasm; settings: in vivo; in short: as §1
[9] = tested on: Tumour; experiment: Drug level in human LNCaP cells xenografted NSG mouse tumor at 20 nmol, ip measured up to 1 to 7 days by liquid scintillation counting method; assay type: ADME, organism-based, Neoplasm; settings: in vivo; in short: as §1
[10] = tested on: Tumour; experiment: Drug level in human LNCaP cells xenografted NSG mouse tumor at 20 nmol, ip measured after 24 hrs by liquid scintillation counting method relative to liver; assay type: ADME, organism-based; settings: in vivo; in short: as §1
[11] = tested on: Tumour; experiment: Drug level in human LNCaP cells xenografted NSG mouse tumor at 20 nmol, ip dosed on days 1, 4 and 7 measured 24 hrs after last dose by liquid scintillation counting method; assay type: ADME, organism-based, Neoplasm; settings: in vivo, read-out: Drug uptake; in short: as §1
[12] = tested on: Liver; experiment: Drug level in human LNCaP cells xenografted NSG mouse liver at 20 nmol, ip measured up to 1 to 7 days by liquid scintillation counting method; assay type: ADME, organism-based; settings: in vivo; in short: as §1
[13] = tested on: Lung; experiment: Drug level in human LNCaP cells xenografted NSG mouse lung at 20 nmol, ip measured up to 1 to 7 days by liquid scintillation counting method; assay type: ADME, organism-based; settings: in vivo; in short: as §1
[14] = tested on: Lung; experiment: Drug level in human LNCaP cells xenografted NSG mouse lung at 20 nmol, ip measured after 24 hrs by liquid scintillation counting method; assay type: ADME, organism-based; settings: in vivo; in short: as §1
[15] = tested on: Kidney; experiment: Drug level in human LNCaP cells xenografted NSG mouse kidney at 20 nmol, ip measured after 24 hrs by liquid scintillation counting method; assay type: ADME, organism-based; settings: in vivo; in short: as §1
[16] = tested on: Kidney; experiment: Drug level in human LNCaP cells xenografted NSG mouse kidney at 20 nmol, ip measured up to 1 to 7 days by liquid scintillation counting method; assay type: ADME, organism-based; settings: in vivo; in short: as §1
[17] = tested on: Tumour; experiment: Drug level in human LNCaP cells xenografted NSG mouse tumor at 20 nmol, ip measured after 4 hrs by liquid scintillation counting method relative to liver; assay type: ADME, organism-based; settings: in vivo; in short: as §1

fold change (FC) [1] | fold change (FC) [2] | fold change (FC) [3] | fold change (FC) [4] | fold change (FC) [5] | Drug uptake [6] | concentration ([7]; read-out: Drug uptake) | fold change (FC) [8] | Drug uptake [9] | fold change (FC) [10] | concentration [11] | Drug uptake [12] | Drug uptake [13] | Drug uptake [14] | Drug uptake [15] | Drug uptake [16] | fold change (FC) [17] | Drug uptake [7] | SMILES
2 | 8.7 | 1.8 | 1.8 | 4.2 | 1.04 mg/kg | 1060 nM | 2.4 | 0.45 mg/kg | 1.5 | 2500 nM | 0.27 mg/kg | 0.06 mg/kg | 0.12 mg/kg | 0.25 mg/kg | 0.05 mg/kg | 2 | – | CC(=O)N[C@H](CCNC(=O)c1cc(NC(=O)c2cc(NC(=O)c3cc(NC(=O)c4nccn4C)cn3C)cn2C)cn1C)C(=O)Nc1cn(C)c(C(=O)Nc2cc(C(=O)Nc3cc(C(=O)Nc4cc(C(=O)NCCCN(C)CCCN[14C](=O)c5cccc([14C](=O)O)c5)n(C)c4)n(C)c3)n(C)c2)n1
– | – | – | – | – | Active | – | – | – | – | – | – | – | Active | Active | – | – | Active | C[14C](=O)N[C@H](CCNC(=O)c1cc(NC(=O)c2cc(NC(=O)c3cc(NC(=O)c4nccn4C)cn3C)cn2C)cn1C)C(=O)Nc1cn(C)c(C(=O)Nc2cc(C(=O)Nc3cc(C(=O)Nc4cc(C(=O)NCCCN(C)CCCNC(=O)c5cccc(C(=O)O)c5)n(C)c4)n(C)c3)n(C)c2)n1
– | – | – | – | – | Active | – | – | – | – | – | – | – | 0.93 mg/kg | Active | – | – | Active | CN(CCCNC(=O)c1cc(NC(=O)c2cc(NC(=O)c3cc(NC(=O)c4nc(NC(=O)[C@H](N)CCNC(=O)c5cc(NC(=O)c6cc(NC(=O)c7cc(NC(=O)c8nccn8C)cn7C)cn6C)cn5C)cn4C)cn3C)cn2C)cn1C)CCCN[14C](=O)c1cccc([14C](=O)O)c1
